Only some compounds are listed: those with a hit (about 1.5% of all), similar ones and a draw of the others.
NR2E3 ag-1: agonists of human nuclear receptor NR2E3; 320,000 tested, 0.12% active; Q9Y5X4; GST-NR2E3/biotin-RetCOR TR-FRET, 1536-well; inhibition of corepressor binding, % at 4.78 µM;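 active = percent inhibition above the cutoff of mean plus 3 SD of all tested compounds, set per screening campaign, cut at about 20% in these data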
Target sequence (Q9Y5X4 whole entry, looked up): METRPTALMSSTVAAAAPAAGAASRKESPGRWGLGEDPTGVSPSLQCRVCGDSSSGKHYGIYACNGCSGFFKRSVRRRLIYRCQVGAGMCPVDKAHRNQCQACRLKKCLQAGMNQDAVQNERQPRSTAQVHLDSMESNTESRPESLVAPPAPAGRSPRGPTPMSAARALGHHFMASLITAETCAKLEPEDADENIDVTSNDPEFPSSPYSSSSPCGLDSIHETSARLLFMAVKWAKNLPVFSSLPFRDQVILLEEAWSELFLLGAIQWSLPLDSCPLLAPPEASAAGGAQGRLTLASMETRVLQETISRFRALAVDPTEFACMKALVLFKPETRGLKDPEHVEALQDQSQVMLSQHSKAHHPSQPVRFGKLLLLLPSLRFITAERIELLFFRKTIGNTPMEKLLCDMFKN
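Material: NR2E3–RetCOR corepressor complex | Quantity: 1.35 nM GST-tagged NR2E3 final | Schedule: 5 h at 4 °C | Replication: Singlicate compound wells | Reagent: RetCOR corepressor, biotinylated, 7 nM | Controls: Biotin wells as high control, 0.6% DMSO wells as low control | Signal: TR-FRET, Eu(K)-anti-GST donor, streptavidin-D2 acceptor, ex 340, em 617/671 nm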
Rev-erbA mod: modulates human Rev-erb alpha binding to DNA | Rev-erbα–FITC-DNA binding, fluorescence polarization, 90 min | activity, % at 10 µM | 370,000 tested, 0.79% active;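 active = activity above about 14%, limit read from the data; passing the limit was not always enough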
NR2E3 ag-2: human photoreceptor-specific nuclear receptor agonism; Q9Y5X4; CHO-S Gal4-NCOR/VP16-NR2E3 two-hybrid, luciferase; inhibition of corepressor binding, % at 3.98 µM; 360,000 tested, 0.35% active; AID 602229;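 active = inhibition above the mean of all tested compounds plus 3 SD, cut at about 70% in these data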;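 also: higher means lower luciferase signal from less NR2E3 corepressor binding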
PG9 Ab binder: binds the HIV-1 gp120 antibody PG9; 360,000 tested, 0.43% active; TR-FRET gp120-PG9 antibody binding; inhibition, % at 6.7 µM; in the data active = inhibition above about 8.5%
Rev-erbA confirm: Rev-erb alpha (human) modulation, hit confirmation; shares compounds with Rev-erbA mod; Rev-erb alpha FITC-DNA binding, fluorescence polarization, 90 min; activation, % at 25 µM; 3,000 tested, 61% active; AID 1259319;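 active = activation at or above a set limit, or at least 3 SD above the negative control mean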
RORg counter: affects RORgamma DNA binding in a Rev-erb alpha counter-screen; shares compounds with Rev-erbA mod; purified RORgamma protein-FITC-DNA binding, fluorescence polarization; IC50, µM; 910 tested, 8% active; AID 1259320;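 active = Compounds whose fitted half-maximal concentration for disrupting protein-DNA binding is below 10 micromolar; the record names Rev-erb in its text, so the target is in doubt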
Of the large screens only hits and unclear results are named; the others gave an inactive call (follow-up assays come after a bar, where shown).

COC(=O)c1cc(NC(=O)c2ccccc2)c(=O)oc1/C=C/Nc1ccc(Oc2ccccc2)cc1	Rev-erbA mod 33 (no result: NR2E3 ag-1) | Rev-erbA confirm inactive
CCN(CC)C(=O)CSC1=C(C#N)C(c2cccs2)C=C(C)N1 (stereo not given)	Rev-erbA mod 56.2 | Rev-erbA confirm 41.8 | RORg counter inactive
Cc1ccc(NC(=O)COC(=O)c2ccc(OCc3c(C)noc3C)cc2)cc1S(=O)(=O)N1CCOCC1	none
COC(=O)[C@]12C[C@H](CC(=O)NCCc3ccccc3OC)C(=O)N(Cc3cccc4ccccc34)C1=C[C@H](C(C)(C)C)O[C@@H]2C	none (no result: NR2E3 ag-1, NR2E3 ag-2, PG9 Ab binder)
CCc1nnc(NS(=O)(=O)c2ccc(Nc3ccc([N+](=O)[O-])c4nonc34)cc2)s1	Rev-erbA mod 21.4 | Rev-erbA confirm 33.1 | RORg counter inactive
C=CCN1[C@H](Cc2ccccc2)COc2cccc(N3CCCC3)c2S1(=O)=O	none (no result: NR2E3 ag-1, NR2E3 ag-2, PG9 Ab binder)
O=c1sc(N2CCN(c3ccccc3F)CC2)nc2ccsc12	Rev-erbA mod 24 | Rev-erbA confirm 14
O=C(Nc1nnc(-c2ccc(Br)cc2)o1)c1cccc(N2C(=O)CCC2=O)c1	Rev-erbA mod 18.1 | Rev-erbA confirm inactive
CCCN(CCC)C(=O)C(CCC(=O)OCCCN1CCN(CCOC(=O)Cc2c(C)n(C(=O)c3ccc(Cl)cc3)c3ccc(OC)cc23)CC1)NC(=O)c1ccccc1 (stereo not given)	none (no result: NR2E3 ag-1, NR2E3 ag-2, PG9 Ab binder)
CCCCCc1nc2c(c(=O)c3ccccc3n2C)c(=O)n1Cc1ccc(OC)cc1	Rev-erbA mod 67.0 | Rev-erbA confirm 34.1 | RORg counter inactive
O=C(OC12CCCN(C1)/C(=C/c1cccc(Cl)c1)C2)c1ccc(F)cc1 (stereo not given)	none (no result: NR2E3 ag-1, NR2E3 ag-2, PG9 Ab binder)
CN(CCc1ccccn1)C(=O)c1ccc(Sc2ccccc2Cl)c([N+](=O)[O-])c1	none (no result: NR2E3 ag-1, NR2E3 ag-2, PG9 Ab binder)
COc1ccc(CC(=O)Nc2cc(C)c3c(=O)oc4ccccc4c3n2)cc1	Rev-erbA mod 41.3 | Rev-erbA confirm 32.3 | RORg counter inactive
CCOc1ccc(CN2CCC(C(=O)N3CCN(c4ccccc4F)CC3)CC2)cc1OC	none
O=C(c1ccccc1I)N1CCC(Oc2cccnc2)CC1	none (no result: NR2E3 ag-1, NR2E3 ag-2, PG9 Ab binder)
COC(=O)c1ccc(Cn2ccc3ccc(-c4ccc5ccn(C(=O)c6cccc(OC)c6)c5c4)cc32)cc1	Rev-erbA mod 40 (no result: NR2E3 ag-1, NR2E3 ag-2, PG9 Ab binder) | Rev-erbA confirm 52 | RORg counter inactive
O=C(CCl)N1c2ccccc2Oc2ccc3ccccc3c21	Rev-erbA mod 15 (no result: NR2E3 ag-1) | Rev-erbA confirm inactive
CC1Cc2ccccc2N1S(=O)(=O)c1cccc(C(=O)NCc2ccncc2)c1 (stereo not given)	none
CCN1C(=O)/C(=C/C=C2\C=CN(CC)c3ccccc32)SC1=S	none
COC(=O)c1sc(NC(=O)c2ccncc2)nc1C	none
CCn1c(CNc2ccc(C(=O)O)cc2)nc2ccccc21	none
O=[N+]([O-])c1ccc(Nc2ccccc2O)c2nonc12	Rev-erbA mod 31.8 (no result: NR2E3 ag-1) | Rev-erbA confirm 19.6
COc1ccc(CC(=O)Nc2ccc(-c3noc(-c4ccccc4OC)n3)cc2)cc1	Rev-erbA mod 36.3 | Rev-erbA confirm 55.1 | RORg counter inactive
COc1ccc(-c2nc3c(c(=O)c4ccccc4n3C)c(=O)n2Cc2ccccc2)cc1	Rev-erbA mod 48.4 | Rev-erbA confirm 50.1 | RORg counter inactive
O=C(CSc1ncnc2c(-c3ccc(Cl)cc3)nsc12)c1ccccc1	Rev-erbA mod 33.8 | Rev-erbA confirm 18.9
COc1ccc(-c2ccc(-c3noc(-c4ccccc4OC)n3)c(OC)n2)cc1	Rev-erbA mod 37.0 | Rev-erbA confirm inactive
COc1ccc(-c2nc3c(c(=O)[nH]c(=O)n3Cc3ccccc3)n2C)cc1	Rev-erbA mod 43.4 | Rev-erbA confirm inactive
CCn1c2ccccc2n2c(=O)c(=O)n(CC(=O)Nc3ccc(C(C)C)cc3)nc12	Rev-erbA mod 30.7 | Rev-erbA confirm inactive
CC(C)(C)c1ccc(CC(=O)N2CCC2(C)C(=O)NCc2cccs2)cc1 (stereo not given)	none (no result: NR2E3 ag-1)
O=C(NCc1ccco1)c1ccc(Cn2c(=O)c3sccc3n(Cc3cccc(F)c3)c2=O)cc1	Rev-erbA mod 34.3 | Rev-erbA confirm 36.7 | RORg counter inactive
CC(C)=CCC[C@@]1(C(=O)O)[C@H]2CC=C(CO)[C@@H]1CC/C(C)=C/CC/C(C)=C/C2	none (no result: NR2E3 ag-1, NR2E3 ag-2, PG9 Ab binder)
CCOC(=O)C1=C(CC)Nc2ccccc2N/C1=N\S(=O)(=O)c1ccc2ccccc2c1	none
COC(=O)c1ccc(NS(=O)(=O)c2cc3c4c(c2)CCN4C(=O)CC3)cc1	none
O=S(=O)(Nc1ccc2c(c1)OCCO2)c1ccc(F)c(F)c1	none
CC(COc1ccc(F)cc1)CN1CCC(C(O)(c2ccccc2)c2ccccc2)CC1 (stereo not given)	none (no result: NR2E3 ag-1, NR2E3 ag-2, PG9 Ab binder)
COc1ccc2[nH]c(C(=O)Nc3ccc(C)c(F)c3)cc2c1	Rev-erbA mod 48.8 | Rev-erbA confirm 43.6 | RORg counter 1.48
COC(=O)c1ccc2c(=O)[nH]c(COC(=O)CCC(=O)c3ccc(Cl)cc3)nc2c1	Rev-erbA mod 19.9 | Rev-erbA confirm inactive
O=C(Nc1ccc(C(F)(F)F)cc1)c1cc(-c2cccnc2)nc2ccc(Br)cc12	Rev-erbA mod 33.9 | Rev-erbA confirm 21.6
Cn1c(SCC(=O)Nc2ccccc2-c2ccccc2)nnc1-c1ccccc1	none (no result: NR2E3 ag-1, NR2E3 ag-2, PG9 Ab binder)
CSc1nc(-c2ccc(Cl)cc2)c(C#N)c(=O)[nH]1	none
CCc1nc(CN2CCCC(C(=O)c3ccc4c5c(cccc35)CC4)C2)c(C)[nH]1 (stereo not given)	none
COCc1cc(=O)n2[nH]cc(-c3ccccc3)c2n1	none
O=C(NNc1c2ccccc2nc2ccccc12)c1cccc(O)c1	Rev-erbA mod 19.8 | Rev-erbA confirm inactive
Cc1ccc(S(=O)(=O)N2CCN(c3ncccn3)CC2)cc1C	none
CC(C)CNC(=S)NC(=O)c1ccc(Cl)cc1Cl	none
C=CCN(C(=O)[C@@H](CCCC)[C@@H](O)c1ccc(C(C)=O)cc1)c1ccccc1	none (no result: NR2E3 ag-1, NR2E3 ag-2, PG9 Ab binder)
Cc1ccc(-n2c(SCC(=O)Nc3ccccc3-c3ccccc3)nnc2-c2cccs2)cc1	none (no result: NR2E3 ag-1, NR2E3 ag-2, PG9 Ab binder)
CC(C)=CCC/C(C)=C/CN1CC(=O)N2[C@H](C[C@@]3(n4ccc5ccccc54)c4ccccc4N(S(=O)(=O)c4ccccc4)[C@@H]23)C1=O	none (no result: NR2E3 ag-1, NR2E3 ag-2, PG9 Ab binder)
Cc1ccc(C)c(N2CCN(S(=O)(=O)c3ccc(-c4ccc(=O)[nH]n4)o3)CC2)c1	Rev-erbA mod 33 | Rev-erbA confirm inactive
C=CCn1c(=O)c(C(=O)NCCc2ccc(Cl)cc2)c(O)c2cc(OC)c(OC)cc21	Rev-erbA mod 29 | Rev-erbA confirm inactive
CCN1C(=O)C(=CC=CN(C)c2ccccc2)SC1=S	Rev-erbA mod 42.5 (no result: NR2E3 ag-1) | Rev-erbA confirm 45.9 | RORg counter inactive
COc1ccc2c(=O)c3c(=O)n(CCc4ccccc4)c(C(C)C)nc3oc2c1	Rev-erbA mod 24.6 | Rev-erbA confirm inactive
Cc1cc(C(=O)CSc2nc3ccc(Cl)cc3[nH]2)c(C)n1C	none
Cc1noc(C)c1C(=O)N1CCC(C(=O)c2ccccc2)CC1	none
Cc1cc(C)cc(NC(=S)N2CCN(c3ncc(C(F)(F)F)cc3Cl)CC2)c1	none

Screens from PubChem.
